Drawing on the RNAGym collection of RNA variant scans (doi:10.1126/science.aae0568), this text covers yeast fitness for 167 variants.

This sample holds only a part of the variants without activity.

First the molecules themselves.
B1: tRNA (parent)
chain: GUUCCGUUGGCGUAAUGGUAACGCGUCUCCCUCCUAAGGAGAAGACUGCGGGUUCGAGUCCCGUACGGAACG

The data set covers variants of B1. Kind of data set: yeast fitness relative to wild type (ratio to wild type); higher = fitter; tRNA-Arg(CCU), competitive growth, 37 C, YPD. The method in brief: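 Variants of the tRNA-Arg(CCU) gene were chemically synthesised with a 3% per-site mutation rate across 69 sites and placed at the native genomic locus in Saccharomyces cerevisiae. Six parallel replicates of the pooled strains were competed in YPD at 37°C for 24 hours, and gene amplicons from the start and end populations were read by 100-nucleotide paired-end sequencing. Darwinian fitness relative to wild type was derived from changes in genotype frequencies. Genotypes required ≥ 100 starting reads, and estimates < 0.5 were set to 0.5.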
For the variant G58A G68U A70G, the yeast fitness is 0.601.

Take C22A U47A C55A: the yeast fitness is ≤ 0.5.

A15C U28A C30U C34G A43U: the yeast fitness is ≤ 0.5.

For A21C U26A C46U C55U, the yeast fitness came to 0.608.

With C5A A21G U32G, the yeast fitness was ≤ 0.5.

Take A20C U59A: the yeast fitness is 0.697.

In the case of C27A C55U, the yeast fitness came to 0.662.

Turning to C5U G18C C22U G50A G52C, the yeast fitness was ≤ 0.5.

U26C A36C G56C: the yeast fitness is 0.633.

Consider U59C C66U, for which the yeast fitness came to 0.911.

With U28A C34G G39C A57G C66U, the yeast fitness is ≤ 0.5.

In the case of A14U C33U, the yeast fitness is ≤ 0.5.

For the variant U3A C30G U64A A69C, the yeast fitness is ≤ 0.5.

Turning to A14G U16G C24G U26C U47G G50C, the yeast fitness came to 0.515.

In the case of C29U A36U C66U G67A, the yeast fitness is 0.527.

Take C46U G50A C66U: the yeast fitness amounted to 0.792.

For the variant G12A G18A C31U A70G, the yeast fitness is ≤ 0.5.

C5A C34U A36C A40C C55A C66U: the yeast fitness was ≤ 0.5.

As for C11A A37C C49G, the yeast fitness was ≤ 0.5.

With U13A G41A A45C, the yeast fitness is 0.552.

Turning to G12A G44A C66U, the yeast fitness worked out at 0.697.

In the case of C11A A15U C34A G39C A40C G56C C61G C62G G68C, the yeast fitness is ≤ 0.5.

As for C5U C24U C29A, the yeast fitness was found to be 0.574.

For A20G U28C A40U, the yeast fitness was found to be 1.04.

As for C5U U28A G41A C66U, the yeast fitness worked out at 0.542.

In the case of U7A A21U C27G C33G A45U, the yeast fitness came to 0.506.

For C11U A21C A36C A70U, the yeast fitness was ≤ 0.5.

As for U2A G9C G17A, the yeast fitness was ≤ 0.5.

A15G U16A G38C C62G G68A: the yeast fitness is ≤ 0.5.

Turning to A37G A57C, the yeast fitness amounted to 0.545.

Take C33G C61U C62G C66U: the yeast fitness is ≤ 0.5.

For the variant C4A C27U U28G C33G A36G C66U, the yeast fitness stood at 0.542.

Consider C11U U32A C34A A43C C61U G68A, for which the yeast fitness was ≤ 0.5.

With C4G C29A C30U C62G U64A, the yeast fitness was ≤ 0.5.

In the case of C11U G44C C61U, the yeast fitness was found to be 0.528.

For the variant G17A U32C A40G A65C, the yeast fitness was ≤ 0.5.

As for A40C C46G G51C A57C A65U A70C, the yeast fitness was 0.555.

For the variant U28C U35C, the yeast fitness came to 0.751.

Regarding U13C A45G, the yeast fitness was 0.916.

In the case of C46U U59A C61G C66U, the yeast fitness was 0.649.

Consider A42U G52C A70G, for which the yeast fitness worked out at 0.521.

Regarding A20C A40G A42U G50A G51C, the yeast fitness is ≤ 0.5.

With G10C U35G C66U, the yeast fitness was ≤ 0.5.

For the variant U2G G48C G52C C62G, the yeast fitness came to 0.541.

Consider C5A A65C A70C, for which the yeast fitness is 0.675.

With C27G C46U U54C, the yeast fitness is 0.738.

For C5U A20U A36U, the yeast fitness was ≤ 0.5.

Consider C4U G12A C24A C61U, for which the yeast fitness worked out at 0.609.

For the variant G6A C11A A14C U19C G23A U32A A42C, the yeast fitness was 0.532.

For the variant C5G U13A A20G U35A A40G, the yeast fitness was ≤ 0.5.

Take C33U U47C G48A G58A: the yeast fitness came out at 0.506.

Consider C27A C34A G67U A69C, for which the yeast fitness was ≤ 0.5.

For the variant C4G G6C, the yeast fitness is 0.657.

As for G10C A14U G56A, the yeast fitness is ≤ 0.5.

As to C24A A57C, the yeast fitness was ≤ 0.5.

On to G25A A40U A42C A45U U47C A65G, for which the yeast fitness amounted to 0.664.

G6A A14U G23A C29G C46A C55G G68A A70C: the yeast fitness was ≤ 0.5.

C5G C27G A45C: the yeast fitness is ≤ 0.5.

In the case of G18U C24U A69U, the yeast fitness is ≤ 0.5.

Turning to C4U A21C C22A C60U, the yeast fitness was ≤ 0.5.

In the case of U8C A40G A43C A69U, the yeast fitness is ≤ 0.5.

Turning to C5G G17C A20C A21U C27U C33G G67A, the yeast fitness is 0.595.

For the variant A21G G39C A42C, the yeast fitness was 0.563.

Take C4G U8A G12A A57G: the yeast fitness is ≤ 0.5.

For A21G C29U G38A C62U G67C, the yeast fitness came to 0.629.

Regarding G6C C49U U53A C66U A70U, the yeast fitness is ≤ 0.5.

As to C34A C49U G58C, the yeast fitness was ≤ 0.5.

For the variant U54C A65C, the yeast fitness was 0.862.

With U13A C34U A40U A65C, the yeast fitness is ≤ 0.5.

On to C4U G18A A20G G23C C24G C46G, for which the yeast fitness is ≤ 0.5.

For the variant C29G A36G C66G, the yeast fitness is ≤ 0.5.

Take A37G A65C: the yeast fitness was determined as 0.942.

As for A14G U35A, the yeast fitness was 0.561.

Take C31G U32A: the yeast fitness was determined as 0.766.

U7G C61U: the yeast fitness was 0.78.

On to U19A C29G C33U U47A G51A C61U, for which the yeast fitness was ≤ 0.5.

With G51C A70U, the yeast fitness turned out to be 0.662.

Consider U16G C29G C62U, for which the yeast fitness is ≤ 0.5.

On to U2A U13C U19G C22U C31U A40U G67A, for which the yeast fitness was ≤ 0.5.

G44A G67A: the yeast fitness was determined as 0.887.

For the variant C5U C30U U47A G67C, the yeast fitness is 0.542.

Turning to G10A U16G, the yeast fitness amounted to 0.611.

Take G18A C27U U28C C31A C55G C61A: the yeast fitness came to 0.572.

With U3C A21U G67C, the yeast fitness was ≤ 0.5.

Turning to U7A C22G C24G U28C G56A A65U, the yeast fitness was ≤ 0.5.

For the variant A15U A21G C31G C49A, the yeast fitness was ≤ 0.5.

Turning to U26G A36G G68A A69G, the yeast fitness came to 0.626.

Take G25C A70C: the yeast fitness amounted to 1.05.

In the case of U2C U3C C34U A40U C55U A65G, the yeast fitness was ≤ 0.5.

Consider U3G G52C C62A A65C A70U, for which the yeast fitness is ≤ 0.5.

As to G10A C49U A69U, the yeast fitness was ≤ 0.5.

As to A15G U54G, the yeast fitness worked out at 0.612.

As for C31G U54C, the yeast fitness was 0.798.

Take A43C C62A: the yeast fitness turned out to be 0.874.

Take U7A G17C A37G C49A: the yeast fitness was ≤ 0.5.

Consider C11U U13C C29U A37C G39A C46A, for which the yeast fitness is ≤ 0.5.

On to A45G A65U, for which the yeast fitness came out at 0.911.

Consider U32G C49G C55A, for which the yeast fitness amounted to 0.65.

With G6C A45C C46G C55U, the yeast fitness was ≤ 0.5.

Take G38A A40U G50C C60G: the yeast fitness was ≤ 0.5.

A42U A45C A69C: the yeast fitness is 0.67.

Take U7G A37G C49A: the yeast fitness is ≤ 0.5.

Turning to U7C A57U U64C G67C, the yeast fitness is 0.501.

As to A42C C60A, the yeast fitness was found to be 0.672.

Regarding U8G C30G C33G C61A A69U, the yeast fitness was ≤ 0.5.

Turning to C27A G41A U47A, the yeast fitness is ≤ 0.5.

Turning to G12A C22U C24U, the yeast fitness was ≤ 0.5.

Take A57U C60G G67A G68C: the yeast fitness is ≤ 0.5.

C22G C46U G50A: the yeast fitness was 0.719.

Consider U8A C24G U26A G50A, for which the yeast fitness is ≤ 0.5.

A15G U16C A20C A21U U26C: the yeast fitness was ≤ 0.5.

With G9C A21U C27U, the yeast fitness is ≤ 0.5.

As to U2A C11A G38C C60A, the yeast fitness was 0.582.

As to C5A A20U C29A G68A, the yeast fitness is ≤ 0.5.

Regarding U8A G18C G25C C60U U64A, the yeast fitness is ≤ 0.5.

Turning to A14C C34U G39C G63A, the yeast fitness was ≤ 0.5.

For C5U A21U U32A A40U C60G, the yeast fitness turned out to be 0.694.

As to G6C C11A C22A C29G, the yeast fitness is ≤ 0.5.

Regarding G48A C66U A69C, the yeast fitness is 0.719.

Regarding C27U A36C G39C G48C G63U A70U, the yeast fitness amounted to 0.636.

Take C4G A14G A69C: the yeast fitness was determined as 0.508.

Turning to A36U U59C C62G, the yeast fitness was ≤ 0.5.

As to G10A A20C C27G A40G G56C, the yeast fitness is ≤ 0.5.

U7C G39C C46U C49U G56A G68C: the yeast fitness is ≤ 0.5.

For the variant G6C A43G C49U C60A C62A, the yeast fitness was determined as 0.691.

Turning to C27U C31G A43C C49G G52C U59A, the yeast fitness came to 0.54.

For the variant U8A G44C C62U, the yeast fitness was ≤ 0.5.

C27A A43G: the yeast fitness is 0.778.

U13C C33A A36U: the yeast fitness was ≤ 0.5.

Regarding A21G C33G G38A G63A, the yeast fitness is ≤ 0.5.

For A57G C61U, the yeast fitness was 0.699.

As for U3C U13C U16A A45G C61A U64C, the yeast fitness was ≤ 0.5.

As to U19C G23A C24A C29U C30U G63A, the yeast fitness was ≤ 0.5.

For A15G A45C C61U, the yeast fitness turned out to be 0.574.

For G12A G23A C49U C60U G67A, the yeast fitness was ≤ 0.5.

As to G17A A20C G25A G68C, the yeast fitness was ≤ 0.5.

On to U3C U8A A43G A57U G63A, for which the yeast fitness was ≤ 0.5.

For the variant A21U C31A G39C C61A, the yeast fitness came out at 0.579.

G12A C24G C29A A69U A70G: the yeast fitness was ≤ 0.5.

On to A20G C33G U53A, for which the yeast fitness is ≤ 0.5.

On to C27U G58C U59C A70G, for which the yeast fitness was ≤ 0.5.

For the variant U7G A45U, the yeast fitness amounted to 0.852.

For U2G G12A G41C, the yeast fitness was 0.596.

Consider U16C A40U, for which the yeast fitness came out at 0.789.

Consider U19A A42G G68U, for which the yeast fitness is ≤ 0.5.

With U26C U35C G50C G52A, the yeast fitness is ≤ 0.5.

For the variant G56C A57G A69C, the yeast fitness was ≤ 0.5.

For the variant C4A A21U C27A G41C, the yeast fitness is ≤ 0.5.

On to C4G C11U U47A, for which the yeast fitness was ≤ 0.5.

Consider C11U U13A G25A, for which the yeast fitness was 0.716.

With G9A A43C A69U A70C, the yeast fitness was found to be 0.782.

Take C4A C29U A37G G39C C49U G67A: the yeast fitness is ≤ 0.5.

Take G10A C29A C66U G67U G68A: the yeast fitness turned out to be 0.56.

For the variant C22U G51C C61G, the yeast fitness was determined as 0.556.

For the variant C11A G17C C22G G23C G58C A70G, the yeast fitness is ≤ 0.5.

As to C29U G48C G50A, the yeast fitness is ≤ 0.5.

As for G17A C29U C49A C62U, the yeast fitness is ≤ 0.5.

As for U8C C24U A45G C46G C55G, the yeast fitness is ≤ 0.5.

Turning to A20C G52C U54A, the yeast fitness is ≤ 0.5.

Take A57U C61A: the yeast fitness came to 0.528.

Consider U7A A57G, for which the yeast fitness came out at 0.759.

For C46A U54G, the yeast fitness was 0.544.

A42C C61G: the yeast fitness came to 0.721.

G6A C66A: the yeast fitness was 0.879.

For the variant G23A C31U G48C C55G A69U, the yeast fitness was ≤ 0.5.

On to A36G G58A, for which the yeast fitness worked out at 0.898.

For A14C G51A, the yeast fitness amounted to 0.714.
